Measurements: ChEMBL document CHEMBL4351010, “Design, synthesis and biological evaluation of 2-hydrazinyladenosine derivatives as A2A adenosine receptor ligands” (Eur J Med Chem, 2019)

How the values were obtained:
[1] = target: T1, Adenosine receptor A1 (Homo sapiens, UniProt P30542); assay: Displacement of [3H]DPCPX from human cloned adenosine receptor A1 expressed in CHO-K1 cell membranes incubated for 60 mins by microbeta counting method
T1 sequence (P30542 whole entry): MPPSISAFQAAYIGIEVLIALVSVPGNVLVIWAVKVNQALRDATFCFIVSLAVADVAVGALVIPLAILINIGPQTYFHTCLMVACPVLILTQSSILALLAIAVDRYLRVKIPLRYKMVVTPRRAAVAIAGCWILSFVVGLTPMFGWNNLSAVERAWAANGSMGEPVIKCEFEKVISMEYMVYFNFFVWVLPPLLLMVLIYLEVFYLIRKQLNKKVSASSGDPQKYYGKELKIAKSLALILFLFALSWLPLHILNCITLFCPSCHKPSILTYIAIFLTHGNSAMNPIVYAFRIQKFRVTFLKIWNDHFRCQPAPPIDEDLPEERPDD
Outline: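 Radioligand [3H]DPCPX at 5 nM. Compounds tested as 10-point three-fold dilution series. Incubation 60 min at 27°C. Read-out by GF/B filtration and scintillation counting. Ki obtained from IC50 by Cheng–Prusoff (Kd 2.28 nM). Mean ± SEM of duplicates.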

[2] = target: T2, Adenosine receptor A1 (Homo sapiens) (UniProt P30542); assay: Displacement of [3H]DPCPX from human cloned adenosine receptor A1 expressed in CHO-K1 cell membranes at 1 uM incubated for 60 mins by microbeta counting method relative to control
T2 sequence (whole entry): T1 sequence (P30542 whole entry)
Outline: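 Human A1 CHO-K1 membranes in Tris-HCl pH 7.4/MgCl2/EDTA buffer with adenosine deaminase. Radioligand [3H]DPCPX at 5 nM. Single compound concentration of 1 μM. Incubation 60 min at 27°C. Filtration then scintillation counting. Result is percent displacement of specific binding.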

[3] = organism: Homo sapiens; assay: Selectivity index, ratio of Ki for human cloned adenosine receptor A1 expressed in CHO-K1 cell membrane to Ki for human cloned adenosine receptor A2A expressed in HEK293 cell membrane incubated for 60 mins by microbeta counting method; assay type: cell-based
Outline: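 Ratio Ki(A1)/Ki(A2A). […] Both assays incubated 60 min at 27°C and read by filtration scintillation counting. Ki values from Cheng–Prusoff conversion.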

[4] = target: T3, Adenosine receptor A2a (Homo sapiens, UniProt P29274); assay: Displacement of [3H]CGS21680 from human cloned adenosine receptor A2A expressed in HEK-293 cell membrane incubated for 60 mins by microbeta counting method; assay type: cell membranes
Outline: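 Compounds tested as 10-point three-fold dilution series. Incubation 60 min at 27°C. Bound ligand separated by GF/B filtration, scintillation counted. Mean ± SEM of duplicates.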

[5] = target: T3, Adenosine receptor A2a; assay: Agonist activity at human adenosine receptor A2A expressed in HEK293 cells assessed as cAMP accumulation incubated for 30 mins by Eu-cAMP tracer-based Envision plate reader analysis; assay type: functional, cell-based
Outline: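 Intact HEK-293 cells stably expressing human A2A receptor, detached with Versene, resuspended at 300 cells/well in HBSS/HEPES/BSA buffer pH 7.4 with rolipram. Compounds given as 11-point three-fold DMSO dilution series.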

[6] = target: T1, Adenosine receptor A1; assay: Displacement of [3H]CPX from human adenosine receptor A1 expressed in CHO-K1 cell membranes incubated for 2 hrs by radioligand competitive binding analysis
[7] = target: T3, Adenosine receptor A2a; assay: Displacement of [3H]CGS21680 from human cloned adenosine receptor A2A expressed in HEK-293 cell membrane at 1 uM incubated for 60 mins by microbeta counting method relative to control; assay type: cell membranes
Outline: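 Human A2A HEK-293 membranes in Tris-HCl pH 7.4/MgCl2/EDTA buffer with adenosine deaminase. […] Single compound concentration of 1 μM. Incubation 60 min at 27°C. Filtration then scintillation counting. Result is percent displacement of specific binding.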

T3 sequence (P29274 whole entry): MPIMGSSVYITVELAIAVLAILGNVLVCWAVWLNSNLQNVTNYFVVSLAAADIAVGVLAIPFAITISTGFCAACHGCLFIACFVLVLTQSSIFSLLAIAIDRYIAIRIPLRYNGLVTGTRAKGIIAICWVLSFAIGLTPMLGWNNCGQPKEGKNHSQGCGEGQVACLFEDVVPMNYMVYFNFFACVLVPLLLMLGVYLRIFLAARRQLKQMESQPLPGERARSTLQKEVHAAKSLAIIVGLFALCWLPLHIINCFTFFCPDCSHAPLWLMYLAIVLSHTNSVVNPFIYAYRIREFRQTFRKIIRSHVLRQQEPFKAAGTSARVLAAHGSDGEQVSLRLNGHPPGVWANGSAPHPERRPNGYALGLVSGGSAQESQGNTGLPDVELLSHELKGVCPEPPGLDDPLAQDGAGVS

| SMILES | Ki [1] [nM] | inhibition [2] [%] | Ki [4] [nM] | EC50 [5] [nM] | Ki [6] [nM] | inhibition [7] [%] | Ratio Ki [3] |
| --- | --- | --- | --- | --- | --- | --- | --- |
| Nc1nc(N/N=C/c2ccc(OCc3ccccc3)c(OCc3ccccc3)c2)nc2c1ncn2[C@@H]1O[C@H](CO)[C@@H](O)[C@H]1O | > 10000 | 0 |  |  |  |  | > 1000 |
| N#Cc1ccccc1/C=N/Nc1nc(N)c2ncn([C@@H]3O[C@H](CO)[C@@H](O)[C@H]3O)c2n1 | 2.9 |  |  |  |  |  |  |
| Nc1nc(N/N=C/c2ccc(C(F)(F)F)cc2C(F)(F)F)nc2c1ncn2[C@@H]1O[C@H](CO)[C@@H](O)[C@H]1O | > 10000 | 0 | 6280 |  |  |  | > 1000 |
| CCOc1cc(/C=N/Nc2nc(N)c3ncn([C@@H]4O[C@H](CO)[C@@H](O)[C@H]4O)c3n2)ccc1O | 6940 |  |  |  |  |  | 5 |
| Nc1nc(N/N=C/c2ccc(OCc3ccc(F)cc3)cc2)nc2c1ncn2[C@@H]1O[C@H](CO)[C@@H](O)[C@H]1O | 70 |  |  | 4.05 |  |  | 12.5 |
| COc1cc(/C=N/Nc2nc(N)c3ncn([C@@H]4O[C@H](CO)[C@@H](O)[C@H]4O)c3n2)ccc1OCc1ccccc1 | 9140 |  |  |  |  |  | 91 |
| CNC(=O)c1cnn(-c2nc(N)c3ncn([C@@H]4O[C@H](CO)[C@@H](O)[C@H]4O)c3n2)c1 [REGADENOSON ANHYDROUS] |  |  |  |  | > 16500 |  |  |
| CC(/C=N/Nc1nc(N)c2ncn([C@@H]3O[C@H](CO)[C@@H](O)[C@H]3O)c2n1)Cc1ccc(C(C)C)cc1 (some centres not stated) | 9500 |  | 6.3 | 1.38 |  |  | 1430 |
| COc1cc(/C=N/Nc2nc(N)c3ncn([C@@H]4O[C@H](CO)[C@@H](O)[C@H]4O)c3n2)cc(OC)c1OC | > 10000 | 0 | 5490 |  |  |  | > 1000 |
| Nc1nc(N/N=C/c2ccc[nH]2)nc2c1ncn2[C@@H]1O[C@H](CO)[C@@H](O)[C@H]1O | 8 |  | 8.3 | 8.52 |  |  | 0.96 |
| Nc1nc(N/N=C/c2ccc(N3CCOCC3)cc2)nc2c1ncn2[C@@H]1O[C@H](CO)[C@@H](O)[C@H]1O | 2.5 |  |  |  |  |  | 0.003 |
| COc1ccc(/C=N/Nc2nc(N)c3ncn([C@@H]4O[C@H](CO)[C@@H](O)[C@H]4O)c3n2)cn1 | 2.6 |  | 1450 |  |  |  | 0.0018 |
| CCN(CC)c1ccc(/C=N/Nc2nc(N)c3ncn([C@@H]4O[C@H](CO)[C@@H](O)[C@H]4O)c3n2)cc1 | > 10000 | 0 | 6.4 | 17.9 |  |  | > 1000 |
| Nc1nc(N/N=C/c2ccc(N(c3ccccc3)c3ccccc3)cc2)nc2c1ncn2[C@@H]1O[C@H](CO)[C@@H](O)[C@H]1O | > 10000 | 0 |  |  |  |  | > 1000 |
| Nc1nc(N/N=C/c2cccc(OCc3ccccc3)c2)nc2c1ncn2[C@@H]1O[C@H](CO)[C@@H](O)[C@H]1O | 13 |  |  |  |  |  | 0.075 |
| CCCCc1nc(/C=N/Nc2nc(N)c3ncn([C@@H]4O[C@H](CO)[C@@H](O)[C@H]4O)c3n2)c(Cl)[nH]1 | 12 |  | 18 | 1.1 |  |  | 0.67 |
| Nc1nc(N/N=C/c2ccc(N3CCCC3)cc2)nc2c1ncn2[C@@H]1O[C@H](CO)[C@@H](O)[C@H]1O | 5.1 |  | 6620 |  |  |  | 0.00077 |
| Nc1nc(N/N=C/C2CCCC2)nc2c1ncn2[C@@H]1O[C@H](CO)[C@@H](O)[C@H]1O | 5.6 |  | 4.1 | 4.34 |  |  | 1.4 |
| CCCCC/C=C/C=C/C=N/Nc1nc(N)c2ncn([C@@H]3O[C@H](CO)[C@@H](O)[C@H]3O)c2n1 | 2 |  | 17.5 | 10.2 |  |  | 0.11 |
| Nc1nc(N/N=C/c2ccc(Cl)c(C(F)(F)F)c2)nc2c1ncn2[C@@H]1O[C@H](CO)[C@@H](O)[C@H]1O | > 10000 | 11 |  |  |  |  | > 1000 |
| CSCC/C=N/Nc1nc(N)c2ncn([C@@H]3O[C@H](CO)[C@@H](O)[C@H]3O)c2n1 | > 10000 | 0 | > 10000 |  |  | 8 |  |
| Nc1nc(N/N=C/c2cccnc2Cl)nc2c1ncn2[C@@H]1O[C@H](CO)[C@@H](O)[C@H]1O | 4.6 |  | 8.7 | 4.6 |  |  | 0.53 |
| Nc1nc(N/N=C/c2cncs2)nc2c1ncn2[C@@H]1O[C@H](CO)[C@@H](O)[C@H]1O | 22 |  | 71 |  |  |  | 0.31 |

The next lines start with results.

| Ki [1] [nM] | inhibition [2] [%] | Ki [4] [nM] | EC50 [5] [nM] | Ki [6] [nM] | inhibition [7] [%] | SMILES | Ratio Ki [3] |
| --- | --- | --- | --- | --- | --- | --- | --- |
| > 10000 | 7 | 224 |  |  |  | CCCOc1ccc(/C=N/Nc2nc(N)c3ncn([C@@H]4O[C@H](CO)[C@@H](O)[C@H]4O)c3n2)cc1 | 66 |
| 7540 |  |  |  |  |  | Nc1nc(N/N=C/c2ccc(-c3ccccn3)cc2)nc2c1ncn2[C@@H]1O[C@H](CO)[C@@H](O)[C@H]1O | 36 |
| 37 |  |  |  |  |  | Nc1nc(N/N=C/c2ccc(C(F)(F)F)cc2)nc2c1ncn2[C@@H]1O[C@H](CO)[C@@H](O)[C@H]1O | 0.6 |
| 4.5 |  | > 10000 |  |  | 27 | Nc1nc(N/N=C/c2ccc(-c3ccc(Br)cc3)o2)nc2c1ncn2[C@@H]1O[C@H](CO)[C@@H](O)[C@H]1O | < 0.001 |
| > 10000 | 0 |  |  |  |  | CC(=O)Nc1ccc(/C=N/Nc2nc(N)c3ncn([C@@H]4O[C@H](CO)[C@@H](O)[C@H]4O)c3n2)cc1 | > 1000 |
| 7860 |  |  |  |  |  | Nc1nc(N/N=C/c2ccc(-c3ccccc3)cc2)nc2c1ncn2[C@@H]1O[C@H](CO)[C@@H](O)[C@H]1O |  |
| 4.1 |  | 8.5 | 15.3 |  |  | N#Cc1ccc(/C=N/Nc2nc(N)c3ncn([C@@H]4O[C@H](CO)[C@@H](O)[C@H]4O)c3n2)cc1 | 0.5 |
| 4.7 |  | 239 |  |  |  | Nc1nc(N/N=C/c2ccc(Br)cn2)nc2c1ncn2[C@@H]1O[C@H](CO)[C@@H](O)[C@H]1O | 0.02 |
| 9.8 |  | 6.5 | 5.52 |  |  | Nc1nc(N/N=C/c2ccc3ncccc3c2)nc2c1ncn2[C@@H]1O[C@H](CO)[C@@H](O)[C@H]1O | 1.5 |
| > 10000 | 0 |  |  |  |  | Nc1nc(N/N=C/c2ccc(-n3ccnc3)cc2)nc2c1ncn2[C@@H]1O[C@H](CO)[C@@H](O)[C@H]1O | > 1000 |
